Test results from publication PMC7502533 (ACS chemical biology, 2020).

Tests used:
Galectin-3 (Gal3) = assay: Gal3 recruitment to damaged endosomes; format: cell-based
TFEB = TFEB nuclear accumulation; format: cell-based; settings: for nuclear translocation of TFEB: percentage of cells displaying TFEB nuclear accumulation, biological duplicates
Outline: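 HeLa and Neuro-2a cells were treated with the CPP combined with an endosome-priming small molecule, or with LLOME. TFEB localization was then followed over time until the protein returned to a cytoplasmic distribution.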

Chmp1b = Chmp1b recruitment to damaged endosomes; format: cell-based
Neuro-2a and HeLa = assay: Recovery of LysoTracker Green staining; format: cell-based; settings: cell line not specified; biological triplicates
Outline: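 HeLa and Neuro-2a cells were exposed to the delivery agent, or LLOME as the reference, then washed. LysoTracker was added at increasing intervals after washing, and lysosomal staining was followed over time to find when it returned to the untreated level.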

[1] = tested on: Neuro-2a and HeLa cell lines; assay: Endocytic uptake of AF488-labelled probes by flow cytometry; format: cell-based; settings: AF488-H1 added after reagent treatment, biological duplicates
[2] = cells incubated with reagent, washed and imaged, biological duplicates

COC(=O)[C@H](CC(C)C)NC(=O)[C@@H](N)CC(C)C [LLOME, L-leucyl-L-leucine methyl ester]
Gal3 recruitment (Galectin-3 (Gal3); Neuro-2a): did not trigger | Gal3 distribution / puncta (Galectin-3 (Gal3); [2]): trigger the recruitment of Chmp1b and Gal3 | additional time to return to a cytoplasmic TFEB distribution (TFEB; after the initial 3h, biological triplicates): 9 h | time TFEB nuclear accumulation is steady or rising after treatment (TFEB; biological triplicates): 3 h | nuclear translocation of TFEB (TFEB): triggered the nuclear translocation of TFEB | Chmp1b recruitment (Chmp1b; Neuro-2a): did not trigger | number of Chmp1b puncta (Chmp1b; [2]): trigger the recruitment of Chmp1b and Gal3 | toxicity to cells of cell penetration (cells): delayed loss of viability | recovery time of LysoTracker staining (Neuro-2a and HeLa): 8 h | uptake of H1 [1]: stimulated

CO/C1=C\C(C)=C\[C@@H](C)[C@@H](O)[C@@H](C)C/C(C)=C/C=C/[C@H](OC)[C@@H]([C@@H](C)[C@@H](O)[C@H](C)[C@@]2(O)C[C@@H](O)[C@H](C)[C@@H](C(C)C)O2)OC1=O [bafilomycin]
nuclear translocation of TFEB (TFEB): positive control
